CYP2C9 activ: increases human cytochrome P450 2C9 activity. P11712. recombinant CYP2C9, luciferin-H conversion, luminescence; stronger effect = higher value; factor 1 = untreated enzyme, 0 = blocked. activation factor at 5 µM. 96,000 compounds, 1.4% hits;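 active means activation factor of 2 or more for CYP2C9 at a 5 µM dose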
Target sequence (P11712 whole entry, looked up): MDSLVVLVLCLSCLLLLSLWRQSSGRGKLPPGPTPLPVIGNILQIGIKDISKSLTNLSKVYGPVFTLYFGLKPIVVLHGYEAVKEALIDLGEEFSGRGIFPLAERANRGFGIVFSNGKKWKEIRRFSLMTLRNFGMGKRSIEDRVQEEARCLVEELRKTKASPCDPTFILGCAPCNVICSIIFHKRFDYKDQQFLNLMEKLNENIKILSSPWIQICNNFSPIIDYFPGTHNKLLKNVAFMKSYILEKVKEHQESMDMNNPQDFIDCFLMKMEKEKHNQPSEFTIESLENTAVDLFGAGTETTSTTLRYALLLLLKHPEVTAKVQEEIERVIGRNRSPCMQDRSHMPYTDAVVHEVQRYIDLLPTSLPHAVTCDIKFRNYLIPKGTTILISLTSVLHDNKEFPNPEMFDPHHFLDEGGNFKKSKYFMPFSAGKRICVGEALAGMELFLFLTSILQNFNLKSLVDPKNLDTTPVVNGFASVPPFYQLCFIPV
CYP2C9 inh: blocks human cytochrome P450 2C9. 96,000 compounds, 20% hits. inhibition, % at 5 µM. CYP2C9 Supersomes, luciferin-H conversion, luminescence;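 active means blocking of liver enzyme CYP2C9 beyond about 50% at 5 µM, limit read from the data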
CYP2C19 inhib: blocks human cytochrome P450 2C19; P33261; CYP2C19 Supersomes, luciferin-H EGE luminescence, 30 min; inhibition, % at 5 µM; 96,000 compounds, 21% hits; AID 778;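 active means CYP2C19 inhibition above a set limit at 5 µM in the primary screen, cut at about 50% in these data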
CYP2C19 activ: increases human CYP2C19 enzyme activity. 96,000 tested, under 10 active. AID 1025. recombinant CYP2C19, luciferin-H EGE luminescence; stronger effect = higher value; 0 = fully inhibited enzyme, 1 = untreated enzyme. P33261. activation factor at 5 µM;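 active means activation factor of at least 2 at 5 µM in the primary screen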
Rev-RRE block: HIV Rev-RRE protein-RNA interaction inhibition; P05866; Rev peptide-RRE RNA binding, FRET; inhibition, % at 8 µM; 97,000 compounds, 0.79% hits;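 active means inhibition above the screen-wide mean plus 3 SD, cut at about 35% in these data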
Target sequence (P05866 whole entry, looked up): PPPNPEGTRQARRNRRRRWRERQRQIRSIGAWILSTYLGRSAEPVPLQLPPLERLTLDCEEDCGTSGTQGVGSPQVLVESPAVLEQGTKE
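Assay system: Rev peptide and RRE RNA, both fluorescently labelled; times: 5 min preincubation and 15 min binding, 25 °C; detection: FRET, ex 480 nm, em 540 and 671 nm; read-out basis: % inhibition from 671/540 nm acceptor-to-donor ratio, scaled between controls; benchmarks: DMSO low control, neomycin B high control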
Cav32 inh: human Cav3.2 channel inhibition, primary screen. Cav3.2-expressing cells, Fluo-4 calcium fluorescence FDSS; stronger effect = lower value. O95180. 100,000 compounds, 4% hits. B-score at 10 µM;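 active means single-dose well whose peak fluorescence ratio is a statistical outlier from its plate by either plate-standardised score or position-corrected B-score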
Large screens that a line does not name were inactive. A selection: hits, their analogues and other compounds. The true share with any hit is near 27%.

COc1ccc(NC(=O)c2cc3c(-c4ccc(OC)c(OC)c4)nn(C)c3s2)cc1OC	CYP2C9 inh 74, CYP2C19 inhib 57
COc1ccc(Cl)cc1NC(=O)N(C)Cc1c(C)nn(C)c1C	CYP2C9 activ 2.4, CYP2C19 inhib 86
Cc1sc2ncnc(NCC3CCCO3)c2c1C (configuration not stated)	Cav32 inh -7.6
CCS(=O)(=O)Nc1c(C(=O)O)[nH]c2ccccc12	none
COc1cccc(Cn2cnc3c(NS(=O)(=O)c4cc(Cl)ccc4Cl)c(C)c(C)cc32)c1	CYP2C9 inh 53.1, Cav32 inh -5.44
CCOc1cc(C2Nc3ccccc3C(=O)N2c2ccccc2OC)ccc1O (configuration not stated)	CYP2C9 inh 52.3
Cc1cccc(NC(=O)CSc2nnc(-c3ccc(S(=O)(=O)N4CCCC4)cc3)o2)c1	CYP2C9 inh 66
Cc1c(C#N)c2ncnc(-c3ccccc3)c2n1-c1ccccc1	none
COc1cccc(C=NCCNC(=O)c2nonc2N)c1O	none
Nn1c(SCC(=O)NC(=O)NCc2ccco2)nnc1-c1ccc(OC(F)F)cc1	CYP2C19 inhib 71.4 (no result: Cav32 inh)
O=c1[nH]c2cccnc2n1Cc1ccccc1	CYP2C9 inh 94, CYP2C19 inhib 51
COC(=O)NNC(=O)c1ccc(C)cc1	none
COc1ccc(CNC(=O)c2ccc(S(=O)(=O)N3CCCC3)cc2)cc1OC	none (no result: Cav32 inh)
O=C(c1c(O)c2ccccc2oc1=O)C1CCC1	none
Cn1c(Cc2cccs2)n[nH]c1=S	none
CCCc1nc2ccccc2n1CCOC	none
O=C(CCCSc1nnc(SCCCC(=O)c2ccc(F)cc2)s1)c1ccc(F)cc1	CYP2C9 inh 76, CYP2C19 inhib 56
CS(=O)(=O)N(CC(=O)Nc1c(F)cccc1F)c1cccc([N+](=O)[O-])c1	none
Cc1cccc(C)c1OCCCCn1cnc2ccccc2c1=O	CYP2C9 inh 53
COc1ccccc1NC(=S)NCCc1c[nH]c2ccccc12	CYP2C9 activ 2.4, CYP2C19 inhib 85.7
O=C(CN1CCN(c2ccc(F)cc2)CC1)N1CCOCC1	none
COc1ccccc1C1N(c2ccc(F)cc2)C(=O)C2CCCN21 (configuration not stated)	none
CCC12CN(S(=O)(=O)c3ccc(C)cc3)CC(CC)(CN(S(=O)(=O)c3ccc(C)cc3)C1)C2=O	none
CC(C)(CO)NCc1cc(Br)ccc1OCc1ccccc1	none
CCCCC(=O)OCC(=O)c1[nH]c(C)c(C(=O)OCC)c1C	CYP2C9 inh 83.3
CCc1cc2c(=O)c(-c3cnn(-c4ccccc4)c3)c(C)oc2c(CN2CCCCC2)c1O	none
CC1(C)N=C(N)NC(Nc2ccccc2)=N1	none (no result: CYP2C9 activ, CYP2C9 inh, CYP2C19 inhib, CYP2C19 activ)
CCCC(C)c1nnc(NC(=O)C2CCCO2)s1 (configuration not stated)	none
CCOC(=O)c1cccc(NC(=O)Cn2cc3c(n2)CCC(C)C3)c1 (configuration not stated)	CYP2C9 inh 75 (no result: Rev-RRE block)
CS(=O)(=O)N1CCC(C(=O)c2cccc(Cl)c2)CC1	CYP2C19 inhib 78.9
Cc1cc2ccccc2n1CCNC(=O)c1cccs1	CYP2C19 inhib 53.4
Cc1ccc(CNC(=O)C2CCCN(Cc3cnn(-c4ccccc4)c3-n3cccc3)C2)cc1 (configuration not stated)	none
O=C1NC(=O)c2cc(NC(=O)C3CCCCC3)ccc21	none
Cc1cccc(N2CCN(C(=O)c3ccc4ncsc4c3)CC2)c1C	CYP2C19 inhib 66.1
c1ccc(-c2ccc(-c3cnc4n3CCCCC4)cc2)cc1	CYP2C9 inh 65.9
Cc1nn(Cc2ccccc2Cl)c2sc(C(=O)NCc3ccc4c(c3)OCO4)cc12	CYP2C9 inh 99, CYP2C19 inhib 92, Cav32 inh -3.5
COc1cc(/C=C/C(=O)c2c(O)cc(C)oc2=O)cc(OC)c1O	Rev-RRE block 38.3
Cc1ccc(-c2nnn(CC(=O)NC3CCN(Cc4ccccc4)CC3)n2)cc1	none (no result: CYP2C9 activ, CYP2C9 inh, CYP2C19 inhib, CYP2C19 activ)
CCOC(=O)Cc1csc(NC(=O)c2cccc(OC)c2)n1	CYP2C9 inh 65
CC(NC(=O)C1CCCN(S(=O)(=O)c2cnc[nH]2)C1)c1ccccc1 (configuration not stated)	CYP2C9 inh 73.7, CYP2C19 inhib 69.8
O=C(CN1CCN(Cc2ccc3c(c2)OCO3)CC1)N1CCc2[nH]c3ccc(F)cc3c2C1	CYP2C9 inh 75.7, CYP2C19 inhib 84.5
COc1ccc(C2=Nn3c(nnc3-c3ccccc3)SC2)cc1OC	CYP2C19 inhib 72.0
CCCCC12CN3CC(C)(CN(C1)C31C(=O)N(C)c3ccc(C)cc31)C2=O (configuration not stated)	none (no result: CYP2C9 activ, CYP2C9 inh, CYP2C19 inhib, CYP2C19 activ)
O=C(CC(c1ccc(F)cc1)c1ccco1)N1CCOCC1 (configuration not stated)	CYP2C19 inhib 74 (no result: Cav32 inh)
Cc1ccc(CNC(=O)C2C3C=CC(C3)C2C(=O)O)cc1 (configuration not stated)	CYP2C19 inhib 53.4
Cc1cc2nc(-c3cccc(NC(=O)c4ccc(Br)o4)c3C)oc2cc1C	CYP2C9 inh 50
CC(C)C(=O)N1CCN(c2ccccc2NC(=O)Cc2ccc(Cl)cc2)CC1	Cav32 inh -5
Cc1c(C(=O)NCc2ccc3c(c2)OCO3)oc2ccc(S(=O)(=O)N3CCCC3)cc12	none (no result: Rev-RRE block, Cav32 inh)
Cc1nc(NCCCn2ccnc2)c2ccccc2n1	none (no result: Rev-RRE block)
CSc1cccc(NC(=O)C2CCCN(S(=O)(=O)c3ccc(F)cc3)C2)c1 (configuration not stated)	Cav32 inh -6.31
c1ccc(CNc2ncnc3c2cnn3-c2ccccc2)cc1	CYP2C9 inh 53.8
